Screening data deposited in PubChem by several laboratories.
TMEM16A act: activators or potentiators of mouse TMEM16A chloride channel; AID 623877; HEK293 TMEM16A/YFP-H148Q/I152L, iodide quench fluorescence; stronger effect = lower value; 340,000 compounds, 0.3% hits; B-score at 10 µM; Q8BHY3;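 active means fluorescence-ratio B-score plate-corrected deviation score at least 3 library SD below zero, with starting fluorescence score within 5 deviations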;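 further: channel opened by trigger with iodide after compound preincubation; score built on the fluorescence ratio of max minus min over baseline; more negative score means more quench and so TMEM16A activation or potentiation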
FID counter: fluorescent intercalator displacement, NS3 helicase counter-screen | DNA fluorescent intercalator displacement, fluorescence | inhibition, % at 7.9 µM | 290,000 compounds, 0.17% hits | AID 1845; in the data active means inhibition above about 37%;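 further: 0% = vehicle and 100% = reference compound; higher means more ethidium bromide displaced from hairpin DNA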
Apaf1 inhib: human Apaf-1 inhibition; 330,000 compounds, 0.71% hits; reconstituted apoptosome caspase-3 activity, DEVD-Rh110 fluorescence; O14727; inhibition, % at 20 µM; AID 489030; active means inhibition of at least 40% at 20 µM;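 further: plate controls were DMSO wells for no effect and DEVD-CHO caspase inhibitor wells for full effect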
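Material: reconstituted apoptosome with Apaf-1, cytochrome c, caspase-9, procaspase-3, dATP; medium: pH 7.5 Hepes buffer with CHAPS, BSA, DTT; also added: cytochrome c and DEVD-Rh110 substrate; timing: 30 min plus 50 min, RT; signal: Rh110 fluorescence intensity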
UBC13 polyUb: blocks human UBC13 polyubiquitin chain formation; P61088; TR-FRET; inhibition, % at 20 µM; 330,000 compounds, 0.47% hits; in the data active means inhibition above about 45%, passing the limit was not always enough
TMEM16A inh: inhibitors of mouse TMEM16A calcium-activated chloride channel; Q8BHY3; HEK293 TMEM16A/YFP iodide influx fluorescence, ionomycin; normalized B-score (activity score, 25-100; higher = stronger inhibition) at 10 µM; 310,000 compounds, 1.2% hits; AID 588511;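 active means ratio plate-corrected score three or more library SD toward inhibition, starting fluorescence score within five deviations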;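 further: score derived from kinetic fluorescence span divided by baseline fluorescence per well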
TMEM16A reconf: re-confirmation of mouse TMEM16A chloride channel inhibitors. AID 652189. shares compounds with TMEM16A inh. 2,300 compounds, 39% hits. inhibition, % at 10 µM. HEK293 TMEM16A/YFP-H148Q, iodide quench fluorescence; ionomycin added to raise cell calcium;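 active means mean duplicate percent inhibition, scaled so buffer wells are 0 and the reference blocker 100, over three buffer SD above buffer mean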
HEK293 Ca mobil: counter-screen for TMEM16A inhibitors: effect on calcium mobilization; shares compounds with TMEM16A inh; TMEM16A/YFP HEK293, Fluo4 calcium mobilization; calcium response (% of ionomycin), % at 10 µM; 2,300 compounds, 2% hits;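 active means duplicate-averaged calcium signal over 20% of the ionomycin maximum, relative to buffer baseline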;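 further: each well's signal is peak minus trough fluorescence divided by its pre-addition baseline; 0% = buffer wells and 100% = ionomycin wells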
YFP-HEK293 quench: parental YFP-HEK293 iodide quench counter-screen activity; ionomycin; YFP ratio F(max-min)/F0 at 10 µM; shares compounds with TMEM16A inh; 2,300 tested, under 10 active;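 active means yellow fluorescent protein signal ratio exceeding the buffer control mean by over 5 SD of those controls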;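 further: ratio is mean of duplicate wells from kinetic YFP trace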
ClC-1 rat inh: blocks the rat ClC-1 voltage-dependent chloride channel. shares compounds with TMEM16A inh. CHO ClC-1-YFP, iodide influx fluorescence quench; iodide control reads 0, buffer control 100. ratio percent, % at 10 µM. 2,300 tested, under 10 active. AID 652236;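 active means duplicate-mean ratio percent above the mean of iodide-only control wells, which defines zero, plus 5 of their SD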;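 further: higher percent means stronger block of ClC-1 iodide influx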
Target sequence (P35524 whole entry, looked up): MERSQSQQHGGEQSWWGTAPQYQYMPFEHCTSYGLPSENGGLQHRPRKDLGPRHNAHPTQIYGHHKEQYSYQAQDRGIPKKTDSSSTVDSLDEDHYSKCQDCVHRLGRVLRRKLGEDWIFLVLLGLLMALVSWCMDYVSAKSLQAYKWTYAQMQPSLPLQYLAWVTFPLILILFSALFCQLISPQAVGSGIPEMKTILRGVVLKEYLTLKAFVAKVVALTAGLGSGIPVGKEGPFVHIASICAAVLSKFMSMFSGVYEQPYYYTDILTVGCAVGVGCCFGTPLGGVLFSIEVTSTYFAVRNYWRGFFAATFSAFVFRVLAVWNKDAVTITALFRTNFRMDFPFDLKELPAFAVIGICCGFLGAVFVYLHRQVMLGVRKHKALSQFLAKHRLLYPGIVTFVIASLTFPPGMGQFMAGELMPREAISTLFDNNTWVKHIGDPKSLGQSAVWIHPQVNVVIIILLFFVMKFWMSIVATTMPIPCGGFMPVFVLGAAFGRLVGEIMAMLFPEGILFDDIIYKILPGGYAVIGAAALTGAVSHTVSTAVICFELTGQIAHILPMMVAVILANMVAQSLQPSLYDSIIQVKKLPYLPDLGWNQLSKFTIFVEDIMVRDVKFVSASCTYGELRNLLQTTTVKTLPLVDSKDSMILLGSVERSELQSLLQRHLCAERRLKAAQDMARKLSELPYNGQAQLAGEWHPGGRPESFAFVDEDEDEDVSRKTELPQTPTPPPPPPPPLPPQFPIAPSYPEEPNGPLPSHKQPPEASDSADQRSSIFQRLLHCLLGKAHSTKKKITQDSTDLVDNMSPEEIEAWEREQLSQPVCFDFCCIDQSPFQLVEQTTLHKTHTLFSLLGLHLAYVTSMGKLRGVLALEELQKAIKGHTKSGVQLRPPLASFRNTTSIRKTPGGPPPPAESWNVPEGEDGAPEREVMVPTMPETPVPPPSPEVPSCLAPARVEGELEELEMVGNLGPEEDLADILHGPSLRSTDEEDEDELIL
* hit, by the source's call; i = inactive; · = no result shown. In the library only some 2.4% were active in any assay of this set; here they are far more common.

SMILES	TMEM16A act	FID counter	Apaf1 inhib	UBC13 polyUb	TMEM16A inh	TMEM16A reconf	HEK293 Ca mobil	YFP-HEK293 quench	ClC-1 rat inh
O=S(=O)(Nc1ccc(-c2csc(-c3ccccc3)n2)cc1)c1ccc(F)cc1	i	2.0	14.1	-0.1	i	·	·	·	·
O=C(CCc1ccc(S(=O)(=O)N2CCOCC2)cc1)Oc1ccccc1	i	-22.8	-0.4	-5.0	25*	i	i	-1.23	-1.0
Cn1cccc1/C=C1/SC(=S)N(CC(=O)O)C1=O	i	4.4	3.9	-57.0	i	i	i	-0.689	-7.5
O=C(N/N=C/c1sc(N2CCOCC2)nc1-c1ccccc1)c1cccc(S(=O)(=O)N2CCOCC2)c1	i	-40.0	12.3	-15.1	i	i	i	-0.889	1.0
COc1cc(CNS(=O)(=O)c2ccc3c(c2)CC(C)N3C(=O)C2CCC2)cc(OC)c1OC (stereo not drawn)	i	-46.0	2.0	-2.4	25*	i	i	-1.05	-13.0
CCC(=O)Oc1ccc(C/C(=N\O)c2ccc(O)cc2O)o1	i	-5.9	-13.7	11.1	25*	24.0%*	i	-0.934	-20.5
CCOC(=S)N/C(=N\S(=O)(=O)c1ccc(C)cc1)c1ccccc1	i	1.1	-5.8	0.3	i	·	·	·	·
C=C1CCN(C(CC(C)C)C(=O)OC)S(=O)(=O)c2ccccc21 (stereo not drawn)	i	·	2.9	1.5	25*	i	i	-1.17	-3.5
CCC(C(=O)NCC1CCCO1)N(C(=O)c1snc(C(N)=O)c1N)c1ccc(Cl)cc1 (stereo not drawn)	i	-29.0	5.5	15.8	i	·	·	·	·
CC(Sc1ccc(S(=O)(=O)N2CCN(C)CC2)cn1)C(=O)NC1(C#N)CCCCC1 (stereo not drawn)	i	·	1.1	3.8	·	·	·	·	·
CCC(Oc1ccccc1)C(=O)Nc1nnc(C(F)(F)F)s1 (stereo not drawn)	i	-7.7	-4.1	-0.9	100*	20.0%*	i	-0.97	-19.5
CC(=O)c1ccc(C(=O)N2CCC(CO)(Cc3cccc(C(F)(F)F)c3)CC2)cc1	i	-30.4	17.1	-11.1	100*	i	i	-1.23	-5.5
O=C(Nc1ccc(SC(F)F)cc1)c1ccc2c(=O)n3c(nc2c1)CCC3	i	·	6.3	3.3	·	·	·	·	·
O=C(c1cccc(C(F)(F)F)c1)N1CCC(O)(CS(=O)(=O)Cc2ccccc2)CC1	i	-15.7	0.3	5.7	100*	i	i	-1.1	-3.0
COc1ccc(C(=O)Nc2ccc(C)c(S(=O)(=O)N3CCCCCC3)c2)cc1	i	-22.2	15.8	11.0	100*	i	i	-1.08	-2.0
O=C(COC(=O)/C=C/c1ccccc1Cl)NC1CCCCCC1	i	-1.9	6.3	-7.0	i	·	·	·	·
CC(C)Cn1c(N)c(C(=O)COC(=O)CC23CC4CC(CC(C4)C2)C3)c(=O)n(C)c1=O	i	-30.2	20.0	16.2	25*	34.5%*	i	-0.81	-9.5
CCSc1nc(C)cc(C)c1S(=O)(=O)c1ccccc1C	i	-4.6	11.0	2.2	100*	i	i	-1.14	-6.5
Cc1cccn2c(=O)c3cc(C(=O)NCCN4CCOCC4)c(=N)n(CCc4ccccc4)c3nc12	i	17.6	1.9	5.6	i	·	·	·	·
Cc1ccccc1OCC(=O)N(Cc1ccc(N(C)C)cc1)C1CCS(=O)(=O)C1 (stereo not drawn)	i	-27.0	0.7	3.6	100*	i	i	-1.04	-10.0
CN1CCN(c2ccc(CNC(=O)c3ccco3)cc2)CC1	i	0.2	-1.7	-0.2	i	·	·	·	·
CCCCCCCOC(=O)C[N+](C)(C)CCOC1CC2CCC1(C)C2(C)C (stereo not drawn)	i	21.3	·	·	·	·	·	·	·
CCSC1=C(C#N)C2(CCCC2)C(C#N)=C(N)N1	·	-1.7	7.8	18.3	i	·	·	·	·
